Reference: ChEMBL document CHEMBL1131528, “Effect of steroids on DNA synthesis in an in vitro replication system: initial quantitative structure-activity relationship studies and construction of a non-estrogen receptor pharmacophore” (J Med Chem, 1998)

Tested on: Nucleic Acid
Assay: (§1) The compound was tested in vitro for its ability to initiate DNA replication
Format: nucleic-acid assay
Conditions: Homo sapiens
Procedure, shortened: (§2)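 Steroid dissolved in 100% ethanol, diluted with water (final ethanol ≤0.1%), tested at 10 nM in a HeLa cell extract in vitro replication system (extracts estrogen and progesterone receptor-negative) with plasmid template pX24 (hamster DHFR origin) or 30.4 (random human cDNA fragment). Compound preincubated with template DNA and precursor nucleotides, then remaining components added to start replication. DNA purified; synthesis measured by DpnI resistance assay with phosphoimager densitometry; expressed as % of untreated control, mean ± SD of at least two experiments.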

| Compound | DNA |
| --- | --- |
| COc1c(O)ccc2c1CC[C@@H]1[C@@H]2CC[C@]2(C)C(=O)CC[C@@H]12 | 53% |
| CC(=O)[C@H]1CC[C@H]2[C@@H]3CCC4=CC(=O)CC[C@]4(C)[C@H]3CC[C@]12C | 115% |
| C[C@]12CC[C@@H]3c4ccc(O)cc4CC[C@H]3[C@@H]1C[C@@H](O)[C@@H]2O | 118% |
| C[C@]12CC[C@@H]3c4ccc(O)cc4CC[C@H]3[C@@H]1C[C@@H](O)C2=O | 150% |
| C[C@]12CC[C@@H]3c4ccc(O)cc4CC[C@H]3[C@@H]1CCC2=O | 108% |
| C[C@]12CC[C@@H]3c4cc(O)c(O)cc4CC[C@H]3[C@@H]1CCC2=O | 92% |
| COc1ccc2c(c1OC)CC[C@@H]1[C@@H]2CC[C@]2(C)C(=O)CC[C@@H]12 | 63% |

Tested on: Nucleic Acid
Assay: as §1
Format: functional
Conditions: Homo sapiens
Procedure, shortened: as §2

| Compound | DNA |
| --- | --- |
| C[C@]12CC[C@H]3C(CCC4=CC(=O)CC[C@@]43C)[C@@H]1CC[C@@H]2O (single isomer, unassigned) | 72% |
| C[C@]12CC[C@@H]3c4ccc(O)cc4CC[C@H]3[C@@H]1CC(=O)[C@@H]2O | 99% |
| C[C@]12CC[C@@H]3c4ccc(O)cc4CC[C@H]3[C@@H]1C[C@@H](O)[C@@H]2O | 144% |
| C[C@]12CC[C@@H]3c4ccc(O)cc4CC[C@H]3[C@@H]1C[C@H](O)[C@H]2O | 200% |
| C[C@]12CC[C@@H]3c4cc(O)c(O)cc4CCC3[C@@H]1CC[C@@H]2O (single isomer, unassigned) | 52% |
| C[C@]12CC[C@@H]3c4ccc(O)c(O)c4CCC3[C@@H]1CC[C@@H]2O (single isomer, unassigned) | 53% |
| C[C@]12CC[C@@H]3c4ccc(O)cc4CC[C@H]3[C@@H]1C[C@@H](O)[C@H]2O | 103% |
